Results on 17 molecules are retold here after ChEMBL document CHEMBL1137560, “Synthesis and monoamine oxidase inhibitory activity of new pyridazine-, pyrimidine- and 1,2,4-triazine-containing tricyclic derivatives” (J Med Chem, 2007).

For orientation: pIC50 means −log10 of the IC50, conventionally taken in molar units. The low end stands for a large IC50, the high end for a small IC50. In general, inhibition refers to the drop in the measured response relative to a control, in per cent.

Each structure is given as a SMILES string. pIC50: −log10 of the molar value. Some results are limits rather than exact numbers.

For experiment [1], the target named is T1, Amine oxidase [flavin-containing] A (Rattus norvegicus, UniProt P21396).
T1 sequence (P21396 whole entry): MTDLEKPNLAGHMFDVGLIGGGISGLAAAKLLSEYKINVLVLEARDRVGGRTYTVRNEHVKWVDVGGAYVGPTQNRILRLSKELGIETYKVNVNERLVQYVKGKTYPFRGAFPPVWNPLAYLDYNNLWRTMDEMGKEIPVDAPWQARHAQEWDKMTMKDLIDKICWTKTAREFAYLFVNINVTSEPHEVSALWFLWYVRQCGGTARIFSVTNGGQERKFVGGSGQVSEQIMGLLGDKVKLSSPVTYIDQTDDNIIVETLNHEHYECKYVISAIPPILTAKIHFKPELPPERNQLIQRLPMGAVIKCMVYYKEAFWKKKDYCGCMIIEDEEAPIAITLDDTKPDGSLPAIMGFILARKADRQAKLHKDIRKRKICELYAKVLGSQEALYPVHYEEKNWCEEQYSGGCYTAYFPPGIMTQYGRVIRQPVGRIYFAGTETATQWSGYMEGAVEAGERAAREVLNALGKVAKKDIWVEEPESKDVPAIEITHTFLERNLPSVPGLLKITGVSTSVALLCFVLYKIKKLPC
In words: Inhibition of MAOA in rat brain mitochondria. The gist of the method:
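Rat brain mitochondrial suspension, isotonic Na2HPO4/KH2PO4–KCl buffer, pH 7.40, 37 °C, with 5% DMSO cosolvent. Preincubated 5 min with selegiline to isolate MAO-A. Continuous spectrophotometric assay: 90 µM kynuramine (its KM) oxidized to 4-hydroxyquinoline, followed at 314 nm. Top concentration tested 100 µM; IC50 calculated from a hyperbolic equation.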

Experiment [2] deals with T2, Amine oxidase [flavin-containing] B (Rattus norvegicus, UniProt P19643).
T2 sequence (P19643 whole entry): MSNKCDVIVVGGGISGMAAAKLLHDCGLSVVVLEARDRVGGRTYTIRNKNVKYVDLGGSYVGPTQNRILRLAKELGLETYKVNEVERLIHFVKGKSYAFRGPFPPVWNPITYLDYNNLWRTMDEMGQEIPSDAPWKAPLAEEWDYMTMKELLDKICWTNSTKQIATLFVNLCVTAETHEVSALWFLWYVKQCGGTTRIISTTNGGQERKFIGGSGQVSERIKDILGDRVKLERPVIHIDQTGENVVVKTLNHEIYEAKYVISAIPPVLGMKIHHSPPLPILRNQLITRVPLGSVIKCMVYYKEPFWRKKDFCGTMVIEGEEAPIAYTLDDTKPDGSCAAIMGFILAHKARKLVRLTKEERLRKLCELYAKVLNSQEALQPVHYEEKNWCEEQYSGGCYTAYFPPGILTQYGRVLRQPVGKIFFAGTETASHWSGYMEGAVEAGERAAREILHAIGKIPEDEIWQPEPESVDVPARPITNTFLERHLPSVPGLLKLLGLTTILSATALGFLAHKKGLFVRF
Description: Inhibition of MAOB in rat brain mitochondria. The gist of the method:
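MAO-B measured in rat brain mitochondrial suspension after 5 min preincubation with clorgyline. Incubations at pH 7.40 (isotonic phosphate/KCl) and 37 °C, 5% DMSO cosolvent. Kynuramine 60 µM (its KM); 4-hydroxyquinoline formation read continuously at 314 nm. Highest concentration 100 µM; IC50 derived by hyperbolic equation fit.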

Experiment [3] concerns the target T2, Amine oxidase [flavin-containing] B. In words: Inhibition of MAOB in rat brain mitochondria at 25 uM. Summed up: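 Rat brain mitochondrial suspension, pre-treated 5 min with clorgyline to isolate MAO-B. Kynuramine substrate at 60 µM (its KM) in isotonic Na2HPO4/KH2PO4/KCl buffer, pH 7.40, 37 °C, with 5% DMSO cosolvent. 4-Hydroxyquinoline formation followed continuously at 314 nm. Percent inhibition taken at the compound's maximum solubility; means ± SEM of three experiments, each run in duplicate.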

Experiment [4] addresses T1, Amine oxidase [flavin-containing] A. In words: Inhibition of MAOA in rat brain mitochondria at 10 uM.
Experiment [5] concerns the target T2, Amine oxidase [flavin-containing] B. Description: Inhibition of MAOB in rat brain mitochondria at 10 uM.
Experiment [6] shares this target. Description: Inhibition of MAOB in rat brain mitochondria at 20 uM.
Experiment [7] has as its target T1, Amine oxidase [flavin-containing] A. In words: Inhibition of MAOA in rat brain mitochondria at 1 uM.
Experiment [8] deals with T2, Amine oxidase [flavin-containing] B. Description: Inhibition of MAOB in rat brain mitochondria at 1 uM.
The target is the same in experiment [9]. In words: Inhibition of MAOB in rat brain mitochondria at 50 uM.
The target in experiment [10] is T1, Amine oxidase [flavin-containing] A. Description: Inhibition of MAOA in rat brain mitochondria at 50 uM.

For `O=C1c2ccccc2-c2nnc(OCc3ccccc3)cc21`, the pIC50 in experiment [1] was less than 4.00; in [2], 4.26.
The matching figures for `O=C(c1ccccc1)c1cnncc1-c1ccc(Cl)cc1`: 4.51 and less than 4.00.
The matching figures for `c1ccc(-c2ncc3c(n2)Cc2ccccc2-3)cc1`: 4.78 and 4.89.
Consider `c1ccc2c(c1)CCc1c-2[nH]c2ccccc12`, for which, in [1], the negative logarithm of the IC50 (pIC50) was 4.92. Also, the inhibition at 25 µM in experiment [3] came out at 38%.
`O=C1c2ccccc2-c2nnc(COc3ccccc3)cc21`: in [2], the negative logarithm of the IC50 (pIC50) was 5.60. In experiment [4], this molecule gave an inhibition at 10 µM of 0%.
For the molecule `Nc1cccc(-c2nnc3c(n2)-c2ccccc2C3=O)c1`, the inhibition at 10 µM in experiment [5] was 17%; in [4], 12%.
For `O=C1c2ccccc2-c2nnc(COc3ccc(F)cc3)cc21`, the pIC50 in experiment [2] was 5.72. Moreover, at 10 µM the inhibition in experiment [4] was 12%.
In [1], `c1ccc(-c2ncc3c(n2)-c2ccccc2C3)cc1` had a pIC50 of 4.74. Besides, in [6], the inhibition at 20 µM is 37%.
`O=C1c2ccccc2-c2ncnc(-c3ccccc3)c21`: the figures for the negative logarithm of the IC50 (pIC50) in [1] and in experiment [2] were 4.67 and 4.47, respectively.
Take `Cc1ncc2c(n1)C(=O)c1ccccc1-2`: the pIC50 in experiment [1] was 4.33; in experiment [2], 5.03.
As for `O=C1c2ccccc2-c2cnc(-c3cccc([N+](=O)[O-])c3)nc21`, the inhibition at 1 µM in experiment [7] worked out at 5%; in experiment [8], 12%.
Consider `O=C1c2ccccc2-c2nc(-c3cccc([N+](=O)[O-])c3)nnc21`, for which the pIC50 in [2] was 7.10. In experiment [4], this molecule came in with an inhibition at 10 µM of 23%.
The matching figures for `O=C1c2ccccc2-c2nc(-c3ccccc3)nnc21`: 5.20 and 21%.
The matching figures for `O=C1c2ccccc2-c2nnc(-c3cccc([N+](=O)[O-])c3)nc21`: 6.04 and 3%.
In experiment [1], `c1ccc2c(c1)nnc1c3ccccc3[nH]c21` gave a negative-log IC50 (pIC50) of 4.53. The same molecule displayed an inhibition at 50 µM in experiment [9] of 29%.
For `O=C1c2ccccc2-c2nnc(COc3ccc(C(F)(F)F)cc3)cc21`, the results for the inhibition at 10 µM in [5] and in experiment [4] were 48% and 0%, respectively.
`O=C1c2ccccc2-c2nn(-c3ccccc3)c(=O)cc21` showed a pIC50 in experiment [2] of 4.42. For the same molecule, the inhibition at 50 µM in experiment [10] was 46%.
